Most compounds without a hit are left out; they make up all but 1.4% or so of the library.
NRP1-CendR mod = NRP-1/CendR interaction modulation. inhibition, % at 25 µM. O14786. FAM-RPARPAR peptide binding to NRP-1, fluorescence polarization. 0.85% of 360,000 active;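 active = inhibition or corrected inhibition above about 18%, plus a signal ratio from 0.5 to 1.5, limit read from the data, passing the limit was not always enough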
Target sequence (O14786 whole entry, looked up): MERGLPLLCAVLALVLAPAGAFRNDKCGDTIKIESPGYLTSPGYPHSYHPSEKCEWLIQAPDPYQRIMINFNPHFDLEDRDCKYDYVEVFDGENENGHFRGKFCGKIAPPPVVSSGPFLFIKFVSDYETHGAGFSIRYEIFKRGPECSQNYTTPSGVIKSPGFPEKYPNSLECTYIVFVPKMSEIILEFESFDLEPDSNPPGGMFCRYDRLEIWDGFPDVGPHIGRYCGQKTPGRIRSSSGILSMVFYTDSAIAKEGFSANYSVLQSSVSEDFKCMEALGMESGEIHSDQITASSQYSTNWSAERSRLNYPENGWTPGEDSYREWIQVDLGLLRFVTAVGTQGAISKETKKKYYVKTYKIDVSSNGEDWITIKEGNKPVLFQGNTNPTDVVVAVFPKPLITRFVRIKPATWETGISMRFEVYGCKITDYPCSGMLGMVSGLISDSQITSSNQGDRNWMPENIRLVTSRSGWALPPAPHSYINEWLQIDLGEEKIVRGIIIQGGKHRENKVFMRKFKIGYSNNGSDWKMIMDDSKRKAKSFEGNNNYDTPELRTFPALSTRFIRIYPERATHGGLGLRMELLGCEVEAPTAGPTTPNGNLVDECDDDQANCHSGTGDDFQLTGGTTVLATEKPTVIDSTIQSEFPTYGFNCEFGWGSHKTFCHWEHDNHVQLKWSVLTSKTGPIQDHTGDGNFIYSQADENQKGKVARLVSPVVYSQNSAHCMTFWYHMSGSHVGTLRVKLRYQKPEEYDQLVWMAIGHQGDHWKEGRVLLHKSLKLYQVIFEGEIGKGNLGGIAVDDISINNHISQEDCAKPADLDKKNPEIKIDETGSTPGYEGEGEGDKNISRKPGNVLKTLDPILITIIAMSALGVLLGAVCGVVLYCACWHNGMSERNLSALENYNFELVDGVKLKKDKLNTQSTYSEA
SKN-1 block = blocks SKN-1 activity in C. elegans; C. elegans VP596 Pgst-4::GFP/RFP ratio, acrylamide-induced, 24 h; inhibition, % at 21.8 µM; 0.49% of 360,000 active; AID 624304;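 active = interference check ratio from 0.5 to 1.5 plus GFP to RFP signal ratio inhibition reaching or exceeding a fixed threshold, cut at about 30% in these data, passing the limit was not always enough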
iPSC survival up = hiPSC single-cell survival enhancement. survival enhancement, % at 20 µM. ATPlite luminescence; 100% = ROCK inhibitor wells, 0% = DMSO. AID 602274. 0.044% of 360,000 active; in the data active = survival enhancement above about 18%;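 note: cells exposed to compounds for 16 hours before the ATP read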
MT1-MMP act inh = blocks activation of human MT1-MMP; P50281; HT1080 RFP-PRO-GFP cells, GFP/RFP ratio fluorescence, overnight; percent of plate control window, DMSO zero; GFP/RFP ratio change, % at 20 µM; 0.061% of 360,000 active; AID 651647;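 active = GFP/RFP ratio change of at least 30% with cell ATP level not reduced by more than half and red fluorescence within 50% of control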
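system = RFP-PRO-GFP reporter HT1080 cells | dosing = 20 µM single dose, 1% DMSO | timing = overnight cell settling, then overnight compound exposure, 37 °C, 5% CO2 | read-out basis = GFP/RFP fluorescence ratio | controls = DMSO and RFP-L50D-GFP cell wells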
Each line names hits and unclear results; the compound was inactive in the other large screens; ! = not active in a repeat.

COc1cccc(NC(=O)COc2ccccc2C(N)=O)c1	NRP1-CendR mod 32
Cc1ccc(NC(=S)N2CCC(NC(=O)c3ccc(F)cc3)CC2)cc1	none
O=C(NNC(=O)c1ccc2ccccc2c1)c1ccc(Cl)c(Cl)c1	NRP1-CendR mod 26
COc1ccc(CC(=O)NCCc2cnc[nH]2)cc1	none (no result: MT1-MMP act inh)
CC(=O)Nc1cc2nn(-c3ccccc3)nc2cc1Cl	none
CCC1=C(OC(=O)N(CC)CC)N2C(=O)OC(=NCCOC)[C@]2(Cc2ccccc2)[C@H]2C1=CC[C@H]1C(=O)N(CC(=O)OC)C(=O)[C@H]12	NRP1-CendR mod 35.2
Cc1csc2ncc(C(=O)Nc3ccccc3Cl)c(=O)n12	none
Cc1ccccc1NC(=O)c1ccc2snnc2c1	none
CCOC(=O)CSc1cc(C)c(C#N)c2nc3ccccc3n12	none
O=C(COc1cc(Cl)c(Cl)cc1Cl)Nc1ccc([N+](=O)[O-])cc1Cl	NRP1-CendR mod 24
Cc1csc(NC(=O)CSc2nnc(-c3ccoc3C)n2CCc2ccccc2)n1	none
Clc1ccc(-c2nnc(SCc3ccon3)o2)c(Cl)c1	SKN-1 block 37
CCN(CC(=O)Nc1ccc(NC(C)=O)cc1)C(=O)c1oc2c(ccc3ccccc32)c1C	none
Cc1ccc(N2C(=O)C(Cl)=C(Nc3c(C)n(C)n(-c4ccccc4)c3=O)C2=O)cc1	none
CC1CCN(C(=O)CSc2nncn2-c2ccccn2)CC1	none
O=C(O)c1cccc2[nH]c(C(F)(F)F)nc12	none
CC1CCCN(c2ccc(C(=O)NCc3ccco3)cc2[N+](=O)[O-])C1 (stereo not drawn)	none
N#C/C(=C\c1ccc(-c2cccc(Cl)c2)o1)C(=O)Nc1cccc2cccnc12	none
N#CC1=C(N)NC(SCc2ccc(Cl)cc2)=C(C#N)C12CCCCC2	NRP1-CendR mod 29.1
COc1ccc(S(=O)(=O)N2CCCC(C(=O)NC3CCCC3)C2)cc1OC (stereo not drawn)	none
CCCCc1c(C)nn(-c2nnc3c4ccccc4n(C)c3n2)c1C	none
NNC(=O)c1cc(-c2cccs2)nc2ccccc12	none
CC(C)[C@H]1COCCS(=O)(=O)N1Cc1cccc(Cl)c1	NRP1-CendR mod 27
Cc1ccc(OCCC(=O)OCC(=O)NCCc2ccccc2)cc1	NRP1-CendR mod 27.0
CCOc1cc(C(=O)N2CCC(CC3CC(c4ccccc4)=NO3)(C(=O)NCc3ccc(OC)cc3)CC2)cc(OCC)c1OCC (stereo not drawn)	NRP1-CendR mod 44.8
Cc1onc(-c2ccc(Cl)cc2Cl)c1-c1csc(COc2ccccc2)n1	NRP1-CendR mod 27.4
CN(c1ccc([N+](=O)[O-])cc1)c1cc2c(c3c1ccn3C)C1CCC2C1 (stereo not drawn)	none
O=C(Nc1ccc(Cl)cc1)C(c1ccccc1)N(CCO)CCO (stereo not drawn)	SKN-1 block 36.8
CCOC(=O)Cn1nnc(-c2cc(OC)c(OC)c(OC)c2)n1	none
COc1cc2[nH]c(=O)c(C(=O)NCCCN3CCCCC3)c(O)c2cc1OC	none
CC(=NNC(=S)N1CCN(C2CCCCCC2)CC1)c1ccccn1	none
COc1cccc(C(=O)NNc2c3ccccc3nc3ccccc23)c1	none
CCOC(=O)c1c(NC2=NS(=O)(=O)c3ccccc32)sc2c1CCC(C)C2 (stereo not drawn)	none
COc1ccc(NC(C)C(=O)N/N=C/c2ccccc2OCc2ccc(Br)cc2)cc1 (stereo not drawn)	NRP1-CendR mod 21.9
O=C(NN=C1CCCCCCCCCCC1)c1ccccc1F	NRP1-CendR mod 28
COC1=CC(=O)OC(c2ccc(C(F)(F)F)cc2)C1 (stereo not drawn)	NRP1-CendR mod 26 (no result: iPSC survival up)
CCCOc1ccc(N2C(=O)CC(N(CCc3ccc(OC)cc3)C(=O)c3cccc(F)c3)C2=O)cc1 (stereo not drawn)	SKN-1 block 35
CCCN(CC(=O)Nc1ccccc1C)C(=O)C1CCCN(C(=O)c2ccc(Cl)cc2)C1 (stereo not drawn)	NRP1-CendR mod 18.9
Cc1cc2cc(CNC(=O)c3ccco3)ccc2n1C	NRP1-CendR mod 31, SKN-1 block 49
O=C(c1ccco1)N1CCN(c2ccc(F)cc2)CC1	none
Cc1ccc(N(CC(=O)NCc2ccco2)C(=O)CCC(=O)Nc2ccccn2)cc1C	none
COc1cccc(C2=NNC(=NCc3ccccc3)SC2)c1	NRP1-CendR mod 30.7
Cc1c(Nc2cc(Cl)c3nonc3c2[N+](=O)[O-])c(=O)n(-c2ccccc2)n1C	iPSC survival up 33.1
CCOC(=O)C1=C(C)N(c2nonc2NC(C)=O)C(N)=C(C#N)C1c1ccccc1F (stereo not drawn)	none
c1ccc(CNC2CC3CCC2C3)cc1 (stereo not drawn)	NRP1-CendR mod 23.6
CCCCNC(=O)[C@H]1C[C@H]1[C@@H](O)[C@H](CO)NC(=O)[C@H](CC(C)C)NC(=O)OC(C)(C)C	NRP1-CendR mod 33.8
CCN1C(=O)/C(=C/N(C)c2ccccc2)OC1=S	SKN-1 block 36
COc1ccc(CC(=O)Nc2nnc(SCc3ccccc3)s2)cc1S(=O)(=O)N1CCOCC1	SKN-1 block 61
O=[N+]([O-])c1cccc2ccc(/C=C/c3ccc(C(F)(F)F)cc3)nc12	none
COc1cccc(CNC(C)C(=O)Nc2ccc3c(c2)OCCO3)c1 (stereo not drawn)	none
C=C1CCN([C@@H](CC(C)C)C(=O)NCc2ccccc2)S(=O)(=O)c2ccccc21	NRP1-CendR mod 26.8
O=C(NCCOC(=O)c1ccc(C(=O)OCCNC(=O)c2ccccc2)o1)c1ccccc1	none
Cc1ccc2cc(/C=N/NC(=O)[C@H]3C[C@@H]3c3ccccc3)c(Cl)nc2c1	none
O=C(c1ccc2c(c1)N(Cc1ccccc1F)C(=O)c1ccccc1S2(=O)=O)N1CCCC1	none
O=C(c1ccc(-c2nnc(Nc3cccc(Cl)c3)c3ccccc23)cc1)N1C[C@H]2C[C@H](C1)c1cccc(=O)n1C2	none
Cc1cc(C)c2nc(N3CCN(C)CC3)c(C#N)cc2c1	iPSC survival up 21.2
Cc1cc(C(=O)NC(C)C2CCCO2)cs1 (stereo not drawn)	NRP1-CendR mod 44.0
O=C(O)c1ccc(S(=O)(=O)c2ccccc2)cc1	SKN-1 block 40.4
COCCNC(=O)C1(C)C=CC2(CCCCC2)N1C(=O)c1ccccc1 (stereo not drawn)	none
Cc1c(C)n(Cc2ccc(F)cc2)c2ccc(C(=O)N3CCN(c4ccccn4)CC3)cc12	SKN-1 block 58.7
O=C1C=CC(=O)c2c(O)c(N3CCN(CCO)CC3)c(Cl)c(O)c21	NRP1-CendR mod 55
COc1ccc(Nc2nc3ccccc3c(=O)[nH]2)cc1	none
N#Cc1cc(-c2ccccc2)nn1-c1ccccc1	SKN-1 block 35
CC(Oc1ccc(Cl)cc1Cl)C(=O)Nc1cccnc1 (stereo not drawn)	NRP1-CendR mod 26
CC(C)c1ccc(N(CC(=O)NCC2CCCO2)C(=O)CCC(=O)Nc2nccs2)cc1 (stereo not drawn)	none
Cc1nc(-c2cccs2)sc1C(=O)O	none
COc1ccc(C(=O)Cn2nnc(-c3ccccc3NC(=O)C3CC3)n2)cc1	NRP1-CendR mod 33 (no result: MT1-MMP act inh)
O=C(NCc1ccc2c(c1)OCO2)c1cccc(N2CCCC2=O)c1	SKN-1 block 43
CCN(CC)S(=O)(=O)c1cc(NC(=O)COC(=O)CCC(=O)c2cccs2)ccc1C	NRP1-CendR mod 26.1
O=S(=O)(c1ccc(S(=O)(=O)N(Cc2ccccc2)Cc2ccco2)cc1)N1CCCC1	none
CCc1ccc(S(=O)(=O)Nc2nccs2)cc1	none
O=C(NNc1nc2c(F)cc(F)cc2s1)C1=COCCO1	none
CCn1c(O)c(C=NC2CCCC2)sc1=S	none
CCC(=O)N1Cc2cc(C(=O)NCCOC)nc(-c3cccc(-c4ccc(C#N)cc4)c3)c2[C@H]1CCO	none
COc1ccc(/C=C(\C#N)C(=O)NCC2CCCO2)cc1OC (stereo not drawn)	SKN-1 block 36
CC(=O)Nc1ccc(S(=O)(=O)NCC(=O)NNC(=O)c2csc(N3CCOCC3)n2)cc1	none
CC(=O)c1cccc(NC(=O)C2CCCN(S(=O)(=O)c3cccc4cccnc34)C2)c1 (stereo not drawn)	none

Bioassay records (PubChem BioAssay)
